NPY-Y1 antag = blocks the human neuropeptide Y Y1 receptor. hit rate 1% among 200,000. inhibition, % at 3.6 µM. HEK293-CNG Y1 cells, membrane potential fluorescence; NPY at EC95, then isoproterenol. P25929. AID 1040;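 active = inhibition above the campaign mean inhibition of all tested compounds plus 3 SD, cut at about 20% in these data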;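 note: 0% = DMSO wells given NPY plus isoproterenol and 100% = isoproterenol alone without NPY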
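Material: HEK293 cells with Y1 receptor plus CNG channel; times: compound incubation 1 h at room temperature, readout 45 min post-stimulation; signal: fluorescence, membrane potential probe; read-out basis: fluorescence ratio normalized to % inhibition between controls; benchmarks: full-block control isoproterenol-only wells, zero-block control NPY plus isoproterenol wells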
Furin inhibitor = human furin inhibition; purified furin, fluorogenic substrate cleavage; inhibition, % at 20 µM or 30 µM; hit rate 0.061% among 220,000; AID 463115; in the data active = inhibition above about 25%
Target sequence (P09958 108-714 limits assumed): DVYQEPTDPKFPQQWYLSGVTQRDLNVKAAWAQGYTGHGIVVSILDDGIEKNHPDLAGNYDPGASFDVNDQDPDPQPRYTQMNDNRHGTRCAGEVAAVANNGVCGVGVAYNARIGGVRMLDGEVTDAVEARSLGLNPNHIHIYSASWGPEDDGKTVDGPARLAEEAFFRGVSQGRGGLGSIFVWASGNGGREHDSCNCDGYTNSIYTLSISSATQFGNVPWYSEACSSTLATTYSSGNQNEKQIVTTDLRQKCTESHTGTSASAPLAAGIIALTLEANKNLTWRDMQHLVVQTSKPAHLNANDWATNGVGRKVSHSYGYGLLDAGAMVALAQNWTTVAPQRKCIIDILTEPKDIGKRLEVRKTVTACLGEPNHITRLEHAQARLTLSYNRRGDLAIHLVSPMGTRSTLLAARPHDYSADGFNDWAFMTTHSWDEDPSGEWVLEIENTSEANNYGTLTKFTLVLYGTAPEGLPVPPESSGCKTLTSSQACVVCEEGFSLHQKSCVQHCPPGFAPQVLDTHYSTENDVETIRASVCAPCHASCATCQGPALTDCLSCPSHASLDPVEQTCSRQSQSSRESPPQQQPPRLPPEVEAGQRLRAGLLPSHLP
NPY-Y2 antag = antagonists of human neuropeptide Y receptor Y2; P49146; NPY-Y2 expressing cells, antagonist mode; inhibition, % at 2.7 µM; hit rate 0.99% among 140,000; AID 793; in the data active = inhibition above about 17%;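 note: 0% = vehicle with agonist challenge and 100% = reference antagonist with challenge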
Cl transport mod = modulators of human KCC2 chloride dependent transport; KCC2 cells, thallium flux FluoZin-2 fluorescence; B-score of Tl+ flux slope (higher = more flux/activation; lower = inhibition) at 10 µM; hit rate 2.2% among 190,000; AID 1456;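 active = thallium flux slope and its plate-corrected score both differing from the plate sample mean at a set confidence after two filtering rounds, in either direction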;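 note: slope of fluorescence scaled to starting intensity during 10 to 20 s after thallium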
NPY-Y1 PAM-ag = human NPY-Y1 potentiation or agonism, primary screen. P25929. NPY-Y1 expressing cells, potentiator/agonist activation. activation, % at 3.6 µM. hit rate 0.37% among 220,000. AID 1304; in the data active = activation above about 33%, passing the limit was not always enough;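 note: cells stimulated with NPY at EC10 then isoproterenol at EC100; 0% = low agonist plus stimulus and 100% = saturating agonist plus stimulus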
NPY2 pot ag = potentiates or activates human NPY-Y2 receptor | activation, % at 3.6 µM | cells expressing NPY-Y2, potentiator/agonist read-out | P49146 | hit rate 0.45% among 220,000; in the data active = activation above about 27%;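 note: cells stimulated with NPY near EC25 plus isoproterenol at EC100; 0% = vehicle plus submaximal agonist and 100% = vehicle plus saturating agonist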
KCC2 secondary = confirmation of human KCC2 transport modulators. shares compounds with Cl transport mod. AID 1713. HEK293-KCC2, thallium flux, FluoZin2 fluorescence; active compounds read high. hit rate 15% among 3,700. normalised thallium flux (F/F0 slope) at 10 µM;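 active = thallium flux slope above the same plate's solvent-only control mean plus 3 SD; inconclusive = the two replicate wells disagree; inactive = no significant difference from solvent-only control wells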
KCC2 bumet counter = bumetanide-insensitive thallium flux in KCC2 cells with ouabain, counter-screen; shares compounds with Cl transport mod; HEK293-KCC2 + bumetanide/ouabain, thallium flux FluoZin2; active compounds read high; normalized thallium flux at 10 µM; hit rate 49% among 3,700;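 active = thallium entry rate above the same plate's blocked-transporter control wells by more than 3 SD; inconclusive = the two repeat wells disagree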;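 note: raw slope of fluorescence over initial fluorescence between 10 and 20 s after thallium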
KCC2 secondary2 = KCC2 (human) modulation, second secondary assay; shares compounds with Cl transport mod; HEK293-KCC2, thallium flux FluoZin2 fluorescence; actives lie on both sides; F/F0 rise rate, 10–20 s post-thallium; normalized thallium flux at 10 µM; hit rate 23% among 3,700; AID 1715;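 active = thallium flux slope more than 3 SD above or below the plate's solvent-only control mean, mostly below; inconclusive = the two repeat wells disagreed; inactive = no significant shift from solvent-only controls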;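 note: raw slope with 0.1% DMSO as baseline and bumetanide as block control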
HEK293 Tl flux = counter-screen for KCC2 modulators: effect in parental HEK293 cells; hit rate 46% among 3,700; thallium flux rate (normalised fluorescence) at 10 µM; thallium flux FluoZin2, ouabain; baseline-ratio fluorescence slope, 10–20 s after thallium; shares compounds with Cl transport mod; AID 1716;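 active = thallium flux rate significantly above the same plate's solvent-only control wells, beyond their mean plus 3 SD; inconclusive = the two replicate wells gave conflicting results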
KCC2 ouabain = KCC2 (human) modulation, ouabain retest. shares compounds with Cl transport mod. hit rate 48% among 3,700. raw Tl+ flux slope (below DMSO = inhibition, above = activation) at 10 µM. HEK293-KCC2, thallium flux FluoZin2 fluorescence; bidirectional: low = inhibitor, high = activator. AID 1717;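 active = thallium flux slope beyond 3 SD from same-plate DMSO control mean in most replicates, usually higher, sometimes lower; inconclusive = repeat tests gave conflicting results; inactive = no significant difference from controls in most replicates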;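 note: slope of initial-normalized fluorescence between seconds 10 and 20 after thallium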
HEK293 Tl flux2 = parental HEK flux effect, counter-screen 2; shares compounds with Cl transport mod; HEK293 parental, thallium flux FluoZin-2 fluorescence slope; thallium flux slope at 10 µM; hit rate 33% among 3,700;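 active = thallium flux slope above the same plate's solvent-control mean plus 3 SD in both duplicate wells; inconclusive = duplicate wells that disagreed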;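 note: run without ouabain in cells lacking the KCC2 cotransporter; slope of fluorescence scaled to its starting value between 10 and 20 s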
Numbers without * were called inactive; ? = inconclusive; . = no result shown. The list is not random: actives were taken first. Their share in the collection is about 3.7%.

SMILES | NPY-Y1 antag | Furin inhibitor | NPY-Y2 antag | Cl transport mod | NPY-Y1 PAM-ag | NPY2 pot ag | KCC2 secondary | KCC2 bumet counter | KCC2 secondary2 | HEK293 Tl flux | KCC2 ouabain | HEK293 Tl flux2
COC(=O)c1sccc1NC(=O)C1CCCCC1C(=O)O (stereo unspecified) | 0 | -21 | . | . | -9 | -8 | . | . | . | . | . | .
O=C(NCC1COc2ccccc2O1)C1CCCN(S(=O)(=O)c2cnc[nH]2)C1 (stereo unspecified) | -5 | -23 | 3 | 0.57 | -1 | -10 | . | . | . | . | . | .
COC(=O)c1ccccc1NC(=O)CSc1ccc(C)cc1 | 13 | -15 | 8 | -4.3* | -40 | -13 | 0.0083 | ? | 0.033 | 0.0063 | 0.02 | 0.01
O=C(c1ccc2c3n(nc2c1)-c1ccccc1CO3)N1CCCCC1 | . | -37 | . | -2.5* | . | . | 0.0069 | ? | 0.032 | 0.0076 | 0.02 | 0.0098
O=C(O)/C=C/c1ccc(S(=O)(=O)NCc2cccnc2)cc1 | . | -15 | . | 3.8* | 11 | 13 | 0.015 | 0.0045 | 0.029 | 0.0072 | 0.016 | 0.011
CC(C)(C)NC(=O)NC(=O)CSc1n[nH]c(-c2ccccc2Br)n1 | -1 | -16 | . | 0.64 | 4 | -5 | . | . | . | . | . | .
CCOC(=O)N1CCN(C(=S)NC(=O)c2ccc(F)cc2)CC1 | -4 | -19 | . | 4.2* | 3 | 3 | 0.017 | 0.011* | 0.033 | 0.013* | 0.02 | 0.016*
O=C(CN1CCN(c2ccccc2F)CC1)c1c[nH]c2ccccc12 | -1 | 2 | -1 | -4.3* | -4 | 7 | 0.0092 | 0.0061 | 0.032 | 0.0078 | 0.023 | 0.011*
COc1ccc(OCC(=O)N2c3ccc(C)cc3C3CN(C)CCC32)cc1 (stereo unspecified) | 0 | -15 | . | -1.6 | -5 | 1 | . | . | . | . | . | .
Cc1nn(Cc2ccccc2)c(C)c1NC(=O)c1noc2c1CCc1ccccc1-2 | -3 | -42 | 4 | -4.7* | 4 | -10 | 0.0098 | ? | 0.035 | 0.0078 | ? | 0.011
O=C(NC1CCCCC1)c1ccc(CN2CCOCC2)cc1 | -1 | -8 | 2 | -2.8* | -5 | 1 | 0.0098 | 0.0066 | 0.034 | 0.0078 | 0.022 | 0.011
O=C(NC1CCN(Cc2ccccc2)CC1)c1ccc2c(c1)[nH]c(=O)n2Cc1ccc(F)cc1 | -2 | -33 | . | -0.0058 | 2 | 5 | . | . | . | . | . | .
O=[N+]([O-])c1c(NCCCO)cc(Sc2nc3ccccc3s2)c2nonc12 | 14 | -18 | 1 | 3.2* | -9 | -27 | 0.0064 | 0.019* | 0.033 | 0.013* | ? | 0.016*
C/C(=N/NC(=O)CNC(=O)CCc1ccccc1)c1ccc(Cl)cc1 | . | -9 | . | 0.19 | -10 | -13 | . | . | . | . | . | .
CCCCOC(=O)n1c(=O)oc2ccccc21 | 3 | -20 | -1 | -4.3* | -5 | 12 | 0.012* | 0.0058 | 0.036 | 0.0071 | 0.021 | 0.011
CNC(=S)N/N=C(\C)c1ccc(Cl)c(Cl)c1 | 1 | -19 | . | 6.6* | -3 | -15 | 0.0054 | 0.032* | 0.038 | 0.018* | 0.032* | 0.018*
CC(=O)Nc1ccc(C(=O)N/C(=C\c2ccccc2)C(=O)Nc2cccc(C(=O)O)c2)cc1 | . | -16 | . | . | 15 | -1 | . | . | . | . | . | .
CCn1c(SCC#N)nc2c(c1=O)C1(CCCC1)Cc1ccccc1-2 | -6 | -18 | 4 | 17* | -16 | 4 | 0.015* | 0.058* | 0.037 | ? | 0.04* | ?
Cc1ccc(CNC(=O)c2ccc(OCC3CCCO3)cc2)cc1 (stereo unspecified) | 5 | -10 | 3 | 0.024 | -9 | -20 | . | . | . | . | . | .
CCn1cc(-c2cc(C(=O)O)c3ccccc3n2)cn1 | -4 | -9 | . | 0.03 | 18 | 9 | . | . | . | . | . | .
CN1c2ccccc2-c2nc3ccccc3n2C1c1ccccn1 (stereo unspecified) | -1 | -25 | 2 | -1.3 | -1 | 5 | . | . | . | . | . | .
C/C(=N\NC(=O)C(=O)Nc1c(C)n(C)n(-c2ccccc2)c1=O)c1ccncc1 | . | -12 | . | 0.74 | 12 | 2 | . | . | . | . | . | .
CC(C)COC(=O)Nc1nnc(SCc2ccccc2F)s1 | 1 | -12 | 6 | -0.43 | -6 | 11 | . | . | . | . | . | .
Cc1ccc(Nc2nc(-c3ccc(C)cc3)c(CC(=O)O)s2)cc1 | 2 | -31 | . | -3.2* | -3 | 5 | 0.0084 | 0.0091* | 0.029 | 0.0073 | 0.018 | 0.01
Cc1ccc(C(=O)/C=C/Nc2ccccc2C(N)=O)cc1 | 2 | -17 | 0 | -3.3* | 12 | -20 | 0.017 | 0.0065* | ? | 0.007 | 0.015 | 0.01
SMILES | NPY-Y1 antag | Furin inhibitor | NPY-Y2 antag | Cl transport mod | NPY-Y1 PAM-ag | NPY2 pot ag | KCC2 secondary | KCC2 bumet counter | KCC2 secondary2 | HEK293 Tl flux | KCC2 ouabain | HEK293 Tl flux2
Cc1c(N(C)C)nc2ccccc2c1N | 5 | 21 | 3 | -1.9 | 4 | 3 | . | . | . | . | . | .
CN(CCC#N)C(=O)Cn1nc(Cc2ccncc2)c2ccccc2c1=O | 1 | -42 | 4 | . | 11 | -3 | . | . | . | . | . | .
Cc1ccc(Oc2ncnc(N)c2[N+](=O)[O-])cc1C | 1 | -22 | . | -1.9 | -2 | 0 | . | . | . | . | . | .
CCn1c(=O)n(CCOC)c(=O)c2c3c(sc21)CCCC3 | 11 | -12 | 1 | -1.7 | 4 | -4 | . | . | . | . | . | .
Cc1cccc(NC(=S)N/N=C/c2cccn2Cc2ccc(F)cc2)c1 | 1 | -18 | . | 6.3* | 26 | 5 | 0.0054 | 0.0088* | ? | 0.0081 | 0.02 | 0.01
COc1cc(/C=N/NC(=S)NCc2ccccc2)ccc1OCC#N | 17 | -16 | 16 | 0.32 | -35 | 3 | . | . | . | . | . | .
CC(C)Cn1c(-c2nn(C)cc2Cl)n[nH]c1=S | 4 | -20 | 1 | -0.047 | 4 | -15 | . | . | . | . | . | .
O=C1C(NS(=O)(=O)c2cccs2)=C(N2CCN(c3cccc(Cl)c3)CC2)C(=O)c2ccccc21 | -22 | -22 | -11 | -0.27 | 17 | 27 | . | . | . | . | . | .

Screening results (PubChem)
